Data: ChEMBL document CHEMBL1121519, “Basic antiinflammatory compounds. N,N',N''-Trisubstituted guanidines” (J Med Chem, 1980)

Experiments:
[1] = target: Cyclooxygenase (Bos taurus) (UniProt O62664+O62698); test: Inhibition of prostaglandin synthetase in bovine seminal vesicle microsomes using Beckman liquid scintillation counter at 10 e-5 M; conditions: Microsome
[2] = tested on: Rattus norvegicus; test: Percent inhibition of carrageenan paw edema in rat, administered orally at a dose of one tenth of oral lethal dose in mice; assay type: functional
Outline: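 1 h later, 0.1 mL of 1% carrageenan was injected into the right hind-paw plantar tissue. Paw swelling was measured by mercury-displacement plethysmometry 3 h after carrageenan, compared with controls.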

[3] = Lethal dose in mice determined by Litchfield and Wilcoxon methods after peroral administration.; assay type: toxicity, organism-based; conditions: mouse, in vivo, po
Outline: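 Median lethal dose found after oral dosing of mice, four mice per dose level, and calculated by the Litchfield–Wilcoxon method.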

SMILES	inhibition [1] [%]	Inhibition [2] [%]	LD50 [3] [mg/kg]
Cc1cc(N/C(=N/C(C)(C)C)Nc2ccccn2)c2ccccc2n1	30.1	36	> 1000
COc1cc(N/C(=N\C(C)(C)C)Nc2nccs2)c2ncccc2c1	5		> 1000
CC(C)(C)/N=C(\Nc1ccc2ccccc2n1)Nc1nccs1		32	> 1000
Clc1ccc2c(N/C(=N/C3CCCCC3)Nc3nccs3)ccnc2c1	21.6	56	> 1000
Cc1ccc2nc(C)cc(N/C(=N/C(C)(C)C)Nc3nccs3)c2c1	-7.5	42	> 1000
Cc1cc(N/C(=N/C2CCCCC2)Nc2ccccc2)c2ccccc2n1	10	38	300
CC(C)(C)/N=C(\Nc1ccc(Cl)cn1)Nc1nccs1	1	31	> 1000
CC(C)Cc1cc(N/C(=N/C(C)(C)C)Nc2nccs2)c2ccccc2n1	20	33	600
CC(C)(C)/N=C(/Nc1nccs1)Nc1cccc2cccnc12	4.3	8	> 1000
CC(C)(C)/N=C(/Nc1nccs1)Nc1cccc2c(O)cccc12		22	> 1000
c1ccc(-c2cc(N/C(=N/C3CCCCC3)Nc3nccs3)c3ccccc3n2)cc1	14	5	> 1000
CCC(C)(C)/N=C(\Nc1ncccn1)Nc1nccs1	27.5	20	> 1000
Cc1cc(N/C(=N\C(C)(C)CC(C)(C)C)Nc2nccs2)c2ccccc2n1	49.3	25	> 1000
COc1ccc2nccc(N/C(=N/C(C)(C)C)Nc3nccs3)c2c1	12.7	42	> 1000
Cc1cc(N/C(=N\C(C)(C)C)Nc2nccs2)ccn1	14.9	13	250
Cc1ccc2nccc(N/C(=N/C3CCCCC3)Nc3nccs3)c2c1	7.2	12	> 1000
Cc1cc(N/C(=N/C(C)(C)C)Nc2nc3ccccc3s2)c2ccccc2n1	51.8	18	> 1000
CC(C)(C)N=C(Nc1nccs1)Nc1nccs1	13.1	49	> 1000
CC(C)c1cc(N/C(=N/C(C)(C)C)Nc2nccs2)c2ccccc2n1	12.4	31	> 1000
CCc1cc(N/C(=N/C2CCCCC2)Nc2nccs2)c2ccccc2n1	67	24	> 1000
CCCc1cc(N/C(=N/C(C)(C)C)Nc2nccs2)c2ccccc2n1	74.1	51	600
CCCc1cc(N/C(=N/C2CCCCC2)Nc2nccs2)c2ccccc2n1	56	54	> 1000
CC(C)(C)/N=C(\Nc1ccccn1)Nc1nccs1	6.9	83	> 1000
CC(C)(C)/N=C(\Nc1nccs1)Nc1cc(-c2ccccc2)nc2ccccc12	< 10	40	> 1000
Cc1cc(N/C(=N/C2CCCCC2)Nc2nnc(S)s2)c2ccccc2n1	7	36	> 1000
CC(C)c1cc(N/C(=N/C2CCCCC2)Nc2nccs2)c2ccccc2n1	0	36	> 1000
CC/N=C(/Nc1nccs1)Nc1cc(C)nc2ccccc12	8	56	100
Cc1c(Cl)cccc1N/C(=N\C(C)(C)C)Nc1nccs1	9.5	17	> 1000

SMILES	inhibition [1] [%]	Inhibition [2] [%]	LD50 [3] [mg/kg]
CCCCCCCCCCCCCCCCCC/N=C(\Nc1nccs1)Nc1cc(C)nc2ccccc12.Cl	7	5	> 1000
Cc1cc(N/C(=N/C2CCCCC2)Nc2nc(C(=O)O)cs2)c2ccccc2n1	2.9	9	> 1000
Cc1cc(NC(=N)NC(C)(C)C)c2ccccc2n1	11.7	5	100
CC(C)(C)/N=C(\Nc1cnc2ccccc2c1)Nc1nccs1	-1	36	> 1000
Cc1cc(N/C(=N/C2CCCCC2)Nc2ccccn2)c2ccccc2n1	0.4	23	> 1000
CC(C)(C)/N=C(\N)Nc1nccs1.O=C(O)/C=C\C(=O)O	29	54	600
Cc1cc(N/C(=N\C2CCCC2)Nc2nccs2)c2ccccc2n1	58.7	52	600
Cc1cc(N/C(=N/C2CCCCC2)Nc2nncs2)c2ccccc2n1	15.1	40	250
Cc1cc(N/C(=N/C(C)(C)C)Nc2nnc(S)s2)c2ccccc2n1	6	16	> 1000
Cc1ccc2cc(N/C(=N\C(C)(C)C)Nc3nccs3)ccc2n1	3.7	43	> 1000
CC(C)(C)/N=C(\Nc1nccs1)Nc1ccnc2cc(C(F)(F)F)ccc12		32	> 1000
Cc1cc(N/C(=N/C(C)(C)C)Nc2ccccc2)c2ccccc2n1	43.9	34	40
Cc1cc(N/C(=N/C2CCCCC2)Nc2c(C)noc2C)c2ccccc2n1	19.3	17	> 1000
Cc1cc(N/C(=N\C(C)CCCC(C)C)Nc2nccs2)c2ccccc2n1 (stereo unspecified)	1.7	25	> 1000
CC(C)(C)/N=C(\Nc1ccncc1)Nc1nccs1		15	300
Cc1cc(N/C(=N/C2CCCC(C)C2C)Nc2nccs2)c2ccccc2n1.Cl (stereo unspecified)	7	47	> 1000
Cc1cc(NC(=N)NC2CCCCC2)c2ccccc2n1			> 1000
CC(C)(C)/N=C(/Nc1nccs1)Nc1cccc2cnccc12	-8.8	21	> 1000
Cc1cc(N/C(=N/c2ccccc2C)Nc2nccs2)c2ccccc2n1	14.8	53	> 1000
Cc1cc(N/C(=N\C(C)C(C)(C)C)Nc2nccs2)c2ccccc2n1 (stereo unspecified)	4	36	> 1000
CC(C)Cc1cc(N/C(=N/C2CCCCC2)Nc2nccs2)c2ccccc2n1	11	40	> 1000
Cc1cc(N/C(=N/C23C[C@H]4C[C@@H](C2)C[C@@H](C3)C4)Nc2nccs2)c2ccccc2n1	32	17	> 1000
Cc1cc(N/C(=N/C2CCCCC2)Nc2nnc(C)s2)c2ccccc2n1	36.2	56	> 1000
CCOC(=O)c1cnc(/N=C(\Nc2cc(C)nc3ccccc23)NC(C)(C)C)s1	15.8	16	> 1000
Cc1cc(N/C(=N/C(C)(C)C)NCCO)c2ccccc2n1	2.8	40	600
CCC(C)(C)/N=C(\Nc1cccnc1)Nc1nccs1	0	82	> 1000
Cc1cc(N/C(=N/C(C)(C)C)Nc2cnccn2)c2ccccc2n1			> 1000
